Most compounds without a hit are left out; they make up all but 2.2% or so of the library.
FGF22 binding: binders of recombinant human FGF22 by thermal shift; activity (Tm shift, normalised), % at 9.99 µM; Q9HCT0; SYPRO orange fluorescence; percent of sucrose octasulfate shift, DMSO zero; 340,000 compounds, 1.5% hits;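 active = mean Tm shift, scaled 0 neutral to 100 positive control, at about 1.3% or above, every replicate too, limit read from the data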
FN deposit inh: fibronectin deposition inhibition. AID 743247. inhibition, % at 12.6 µM. AH1F fibroblasts, Alexa488-fibronectin deposition fluorescence, overnight. 350,000 compounds, 0.086% hits;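 active = mean inhibition across replicates of 30% or more, regardless of how many single replicates reach that level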;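 note: positive control wells lacked labelled fibronectin entirely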
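Material: AH1F fibroblasts assembling fluorescent fibronectin matrix; amount: 10000 AH1F cells/well; medium: DMEM, 2% serum; reagent: Alexa488-fibronectin, 24 nM final in well; dosing: single compound dose, delivered by pin transfer; incubation: 1 h adhesion, overnight exposure; detection: fluorescence after three HBSS washes, excitation 485 nm, emission 525 nm; measure: fibronectin deposition inhibition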
PGC1a acetyl inh: lowers PGC1a acetylation signal in U2OS cells; 350,000 compounds, 0.17% hits; AID 651687; inhibition, % at 15.6 µM; AlphaScreen anti-acetyl-lysine; with virally co-expressed GCN5 acetyltransferase;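 active = every replicate shows inhibition of at least 40%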;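 note: 0% = neutral control wells and 100% = positive control wells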
ERAP1 inh: blocks human ERAP1 aminopeptidase activity | recombinant ERAP1, Leu-AMC fluorescence, 60 min | inhibition, % at 10.7 µM | 340,000 compounds, 0.15% hits | AID 652197;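 active = mean replicate inhibition of at least 30%, or all replicates individually reaching that 30% level; inactive = mean below 30% and not every replicate reaching it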;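 note: 0% = neutral control wells and 100% = L-leucinethiol positive control wells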
Target sequence (Q9NZ08 whole entry, looked up): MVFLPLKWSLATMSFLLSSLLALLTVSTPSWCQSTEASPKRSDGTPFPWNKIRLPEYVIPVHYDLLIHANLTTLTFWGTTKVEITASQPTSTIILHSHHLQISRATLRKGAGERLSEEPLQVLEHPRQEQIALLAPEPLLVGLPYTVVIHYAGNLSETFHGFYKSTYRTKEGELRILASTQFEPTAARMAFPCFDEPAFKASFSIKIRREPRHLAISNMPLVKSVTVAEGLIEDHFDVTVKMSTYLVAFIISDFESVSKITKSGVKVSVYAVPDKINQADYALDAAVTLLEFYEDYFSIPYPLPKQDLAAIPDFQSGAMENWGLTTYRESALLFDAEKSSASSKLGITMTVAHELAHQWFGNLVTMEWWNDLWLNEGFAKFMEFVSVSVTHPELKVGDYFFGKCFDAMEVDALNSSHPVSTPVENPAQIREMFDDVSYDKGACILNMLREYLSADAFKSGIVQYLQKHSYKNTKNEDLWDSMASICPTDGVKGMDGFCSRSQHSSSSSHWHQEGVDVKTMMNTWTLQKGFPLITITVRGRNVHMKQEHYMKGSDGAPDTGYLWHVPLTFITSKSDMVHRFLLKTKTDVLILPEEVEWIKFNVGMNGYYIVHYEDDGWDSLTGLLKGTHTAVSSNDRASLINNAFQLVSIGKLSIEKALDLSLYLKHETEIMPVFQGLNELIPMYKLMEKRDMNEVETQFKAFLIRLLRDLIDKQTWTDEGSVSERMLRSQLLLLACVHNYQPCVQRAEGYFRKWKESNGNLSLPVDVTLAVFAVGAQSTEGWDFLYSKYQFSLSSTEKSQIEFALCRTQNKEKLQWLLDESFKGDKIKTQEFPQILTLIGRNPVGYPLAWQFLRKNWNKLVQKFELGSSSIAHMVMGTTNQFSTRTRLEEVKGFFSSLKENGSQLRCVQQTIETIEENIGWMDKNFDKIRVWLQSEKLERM
SIRT5 inh: blocks human SIRT5 desuccinylation of peptide; Q9NXA8; Purified SirT5, succinyl-peptide AMC, trypsin-coupled fluorescence; inhibition, % at 15 µM; 330,000 compounds, 1.1% hits; in the data active = inhibition above about 15%
* = called active by the depositor.

Screening O=Cc1cccc(OCc2cn(CC(=O)c3ccc(O)cc3)nn2)c1 returned FGF22 binding 0.0, FN deposit inh 4.4, PGC1a acetyl inh -6.1, ERAP1 inh -3.6 and SIRT5 inh 1.6.
Screening CC=Cc1ccc2n(c1=O)C[C@@H]1[C@@H](CO)[C@H](C(=O)NCc3ccc(F)cc3)N(C)[C@H]21 (mixture of isomers) returned FGF22 binding -0.3, PGC1a acetyl inh 2.9, ERAP1 inh -1.1 and SIRT5 inh 5.6.
Screening Cc1oc(-c2ccc(Cl)cc2)nc1CN1CCCC(C(=O)N2CCOCC2)C1 (stereo not given) returned FGF22 binding 0.2, FN deposit inh 0.2, PGC1a acetyl inh 3.9, ERAP1 inh -1.7 and SIRT5 inh 21.5*.
Screening COc1cccc(S(=O)(=O)N[C@H]2C=C[C@@H](CC(=O)NCc3ccc(Cl)cc3)O[C@@H]2CO)c1 returned FGF22 binding 0.0, PGC1a acetyl inh -3.3, ERAP1 inh 0.0 and SIRT5 inh 4.9.
COc1ccc(-c2ccc([C@H]3[C@H](CO)N4CCCCN(C(=O)NC(C)C)C[C@@H]34)cc2)cc1 was read as FGF22 binding -0.1, PGC1a acetyl inh -6.3, ERAP1 inh 3.2 and SIRT5 inh -6.1.
`Cc1cc(OCC(=O)OCC(=O)Nc2cc(S(=O)(=O)N3CCOCC3)ccc2Cl)ccc1Cl` gave FGF22 binding 0.0, FN deposit inh -4.9, PGC1a acetyl inh 5.4, ERAP1 inh -0.1 and SIRT5 inh -7.7.
`CO[C@@H]1CN(C)C(=O)c2ccc(NC(=O)c3ccccn3)cc2OC[C@@H](C)N(C(=O)C2CCC2)C[C@H]1C` gave FGF22 binding -0.2 and ERAP1 inh -1.9.
For Cc1ccccc1S(=O)(=O)N1C[C@H](O)COC[C@H]2O[C@H](CC(=O)NCc3ccccc3Cl)CC[C@@H]21 the results were FGF22 binding -0.2, FN deposit inh -3.9, PGC1a acetyl inh -4.0, ERAP1 inh 1.7 and SIRT5 inh 4.7.
Screening COc1ccc(-c2ccc([C@@H]3[C@H]4CN(C(=O)Cc5ccccn5)CC(=O)N4[C@H]3CO)cc2)cc1 returned FN deposit inh -2.6, PGC1a acetyl inh -1.3 and SIRT5 inh 27.7*.
For COc1ccccc1S(=O)(=O)N(C)C[C@H]1Oc2cc(C#CCC3CCCC3)ccc2S(=O)(=O)N([C@@H](C)CO)C[C@@H]1C the results were FGF22 binding -0.1, FN deposit inh -2.2, PGC1a acetyl inh -22.1, ERAP1 inh -0.7 and SIRT5 inh 18.9*.
COc1cccc(C2NC(=S)NC(C)=C2C(=O)c2ccccc2)c1OC (stereo not given) was read as FGF22 binding 43.2*, FN deposit inh 15.8, PGC1a acetyl inh -0.2, ERAP1 inh 1.4 and SIRT5 inh 1.4.
Screening COc1cccc(NC(=O)N2CC(=O)N3[C@@H](CO)[C@H](c4ccc(C#CCC5CCCC5)cc4)[C@@H]3C2)c1 returned FGF22 binding 0.0, FN deposit inh -6.9, PGC1a acetyl inh -10.2, ERAP1 inh -0.8 and SIRT5 inh 20.4*.
Screening COC1OCC(O)C(OC(=O)c2ccccc2)C1OC(=O)c1ccccc1 (stereo not given) returned FGF22 binding 43.1*, FN deposit inh -8.7, PGC1a acetyl inh -12.6 and ERAP1 inh 3.2.
For CC=Cc1ccc2n(c1=O)C[C@@H]1[C@@H](CO)[C@H](C(=O)Nc3ccc(-c4ccccc4)cc3)N(CCC)[C@H]21 (mixture of isomers) the results were FGF22 binding 0.4, PGC1a acetyl inh 8.9, ERAP1 inh 6.4 and SIRT5 inh -1.0.
`CCCCCCCCCCCCCCCC[N+](C)(C)CCl` gave FGF22 binding -1.0, FN deposit inh -7.4, PGC1a acetyl inh -22.3 and ERAP1 inh 88.1*.
For COc1ccc(Nc2nnc(-c3ccc(C)cc3)c3ccccc23)cc1C(=O)N1CCCCC1 the results were FGF22 binding -0.1, FN deposit inh 6.9, PGC1a acetyl inh -3.0, ERAP1 inh -2.0 and SIRT5 inh 0.0.
`O=C(CN1CCOCC1)NCC[C@H]1CC[C@@H](NS(=O)(=O)c2ccc(F)cc2)[C@@H](CO)O1` gave FGF22 binding 0.0, PGC1a acetyl inh 7.0, ERAP1 inh -1.6 and SIRT5 inh -1.0.
Screening O=C(COc1ncnc2sccc12)Nc1ccc(F)cc1F returned FGF22 binding 43.9*, FN deposit inh 14.0, ERAP1 inh 1.3 and SIRT5 inh -5.6.
CO[C@@H]1CN(C)C(=O)c2cc(NS(C)(=O)=O)ccc2OC[C@@H](C)N(CC2CCOCC2)C[C@@H]1C was read as FN deposit inh 1.4, PGC1a acetyl inh 6.9, ERAP1 inh 0.0 and SIRT5 inh -2.1.
COC(=O)NC1(C(F)(F)F)C(=O)Nc2c1c(=O)n(C)c(=O)n2C (stereo not given) was read as FGF22 binding 42.9*, FN deposit inh 1.0, PGC1a acetyl inh 11.1, ERAP1 inh -1.0 and SIRT5 inh 1.4.
`Cc1ccc(S(N)(=O)=O)cc1NC(=O)/C=C/c1ccc2c(c1)OCO2` gave FGF22 binding 43.5*, FN deposit inh 5.9, PGC1a acetyl inh -1.9, ERAP1 inh 3.9 and SIRT5 inh 0.6.
For Cc1ccc(S(=O)(=O)N[C@H]2C=C[C@@H](CC(=O)N3CCN(c4ccccc4)CC3)O[C@H]2CO)cc1 the results were FGF22 binding 0.3, FN deposit inh -14.6, PGC1a acetyl inh 0.2, ERAP1 inh 0.8 and SIRT5 inh -3.3.
For Brc1ccc2ncnc(NCc3ccccc3)c2c1 the results were PGC1a acetyl inh 42.4*.
`COc1cccc(NC(=O)N2CC(=O)N3[C@H](CO)[C@H](c4ccc(C#CCC5CCCC5)cc4)[C@H]3C2)c1` gave FGF22 binding -0.7, FN deposit inh -0.8, PGC1a acetyl inh -4.8, ERAP1 inh -1.3 and SIRT5 inh 22.2*.
`Cc1[nH][nH]c(=O)c1C(c1cc([N+](=O)[O-])ccc1O)c1c(C)[nH][nH]c1=O` gave FGF22 binding -0.8, FN deposit inh -0.9, ERAP1 inh -7.8 and SIRT5 inh 26.4*.
`C[C@H](CO)N1C[C@H](C)[C@@H](CN(C)C(=O)Nc2ccc(F)cc2)OCCCC[C@H](C)Oc2ccc(NC(=O)Nc3ccc4c(c3)OCO4)cc2C1=O` gave FGF22 binding -0.2, PGC1a acetyl inh -8.7, ERAP1 inh -1.9 and SIRT5 inh 7.2.
Screening Cc1ccc(S(=O)(=O)N(C)C(=O)NC(=O)NS(=O)(=O)c2ccccc2)cc1 returned FGF22 binding 43.8*, FN deposit inh 2.7, PGC1a acetyl inh -3.2, ERAP1 inh -4.0 and SIRT5 inh 2.6.
`C[C@H](CO)N1C[C@H](C)[C@H](CN(C)C)Oc2ncc(-c3ccc(F)cc3)cc2C1=O` gave FGF22 binding 0.1, FN deposit inh 1.6, PGC1a acetyl inh 4.1, ERAP1 inh 0.6 and SIRT5 inh -2.8.
For COc1ccccc1C#Cc1cnc2c(c1)C(=O)N([C@@H](C)CO)C[C@@H](C)[C@@H](CN(C)C)O2 the results were FGF22 binding 0.1, FN deposit inh 1.3, PGC1a acetyl inh -11.3, ERAP1 inh 0.7 and SIRT5 inh 3.3.
CO[C@@H]1CN(C)C(=O)c2ccc(NC(=O)C3CCC3)cc2OC[C@@H](C)N(Cc2ccc(F)cc2)C[C@H]1C was read as FGF22 binding -0.3, FN deposit inh -2.2, ERAP1 inh -0.3 and SIRT5 inh 5.0.

Screening results as filed in PubChem BioAssay.
